Laboratory results published in publication PMC6828556 (Biochemical pharmacology, 2017).

Legend:
11β-HSD2 [1] = target: T1, 11β-HSD2 (Homo sapiens, UniProt P80365); assay: 11β-HSD2 activity in lysates of HEK-293 cells stably expressing human 11β-HSD2; assay type: biochemical; conditions: for inhibition at 20 µM: read-out: inhibition of 11β-HSD2 enzyme activity; for residual 11β-HSD2 activity: 20 μM test substance; for IC25 for 11β-HSD2: as determined in HEK-293 cell lysates
T1 sequence (P80365 1-405): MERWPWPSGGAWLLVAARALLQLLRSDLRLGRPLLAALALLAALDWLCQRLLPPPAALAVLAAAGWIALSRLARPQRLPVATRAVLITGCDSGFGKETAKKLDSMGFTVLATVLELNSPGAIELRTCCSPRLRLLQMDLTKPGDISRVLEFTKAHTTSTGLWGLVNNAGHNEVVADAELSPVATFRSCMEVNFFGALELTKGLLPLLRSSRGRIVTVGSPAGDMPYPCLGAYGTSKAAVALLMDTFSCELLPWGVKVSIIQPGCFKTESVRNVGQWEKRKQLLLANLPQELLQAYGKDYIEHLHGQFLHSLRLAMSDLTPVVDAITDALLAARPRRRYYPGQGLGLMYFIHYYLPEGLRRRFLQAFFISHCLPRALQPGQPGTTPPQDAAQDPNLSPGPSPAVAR
Outline: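 Reactions were stopped with excess unlabeled cortisone/cortisol, giving about 20–25% conversion. Products were separated by TLC (chloroform:methanol 9:1) and counted by scintillation. Activity was normalized to vehicle; mean ± SD, ≥3 independent experiments.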

human 11β-HSD1 = human 11β-HSD1 (Homo sapiens, UniProt P28845); assay type: biochemical; conditions: for activity against 11β-HSD1 (in words): HEK-293 lysates, recombinant human enzyme; for inhibition at 20 µM: read-out: inhibition of 11β-HSD1 enzyme activity
Outline: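 Lysates of HEK-293 cells stably co-expressing human 11β-HSD1 and H6PDH (HHH7 clone) were incubated 10 min at 37°C with 200 nM radiolabeled cortisone, 500 μM NADPH and test compound or DMSO vehicle (max 0.1%). Reactions were stopped with excess unlabeled cortisone/cortisol, giving about 20–25% conversion. Steroids were separated by TLC (chloroform:methanol 9:1) and counted by scintillation. Activity was normalized to vehicle; mean ± SD, ≥3 independent experiments. IC50 was skipped when residual activity at 20 μM exceeded 40%.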

11β-HSD2 [2] = conditions: cited from earlier work
11β-HSD1 = conditions: cited from earlier work
11β-HSD2 [3] = target: T1, 11β-HSD2; assay: 11β-HSD2 activity in intact SW-620 cells; assay type: cell-based
Outline: (§1)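 Cells were grown in DMEM with 10% FBS (SW-620 passages 11–15, MCF-7 passages 19–27) and seeded at 100 000 (SW-620) or 50 000 (MCF-7) per well. After 24 h, medium was replaced by steroid- and serum-free DMEM with vehicle or inhibitor plus radiolabeled cortisol (10 nCi; 50 nM final). Incubation was at 37°C for 4 h (SW-620) or 5 h (MCF-7). Conversion was read by TLC and scintillation counting.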

11β-HSD2 [4] = target: T1, 11β-HSD2; assay: 11β-HSD2 activity in intact MCF-7 cells; assay type: cell-based
Outline: as §1

[5] = predominately to albumin; cited from earlier work
human 17β-HSD1 = target: T2, human 17β-HSD1 (Homo sapiens, UniProt P14061); assay: 17β-HSD1 activity in lysates of transiently transfected HEK-293 cells; assay type: biochemical; conditions: HEK-293 lysates, 200 nM estrone; data not shown
T2 sequence (P14061 1-328): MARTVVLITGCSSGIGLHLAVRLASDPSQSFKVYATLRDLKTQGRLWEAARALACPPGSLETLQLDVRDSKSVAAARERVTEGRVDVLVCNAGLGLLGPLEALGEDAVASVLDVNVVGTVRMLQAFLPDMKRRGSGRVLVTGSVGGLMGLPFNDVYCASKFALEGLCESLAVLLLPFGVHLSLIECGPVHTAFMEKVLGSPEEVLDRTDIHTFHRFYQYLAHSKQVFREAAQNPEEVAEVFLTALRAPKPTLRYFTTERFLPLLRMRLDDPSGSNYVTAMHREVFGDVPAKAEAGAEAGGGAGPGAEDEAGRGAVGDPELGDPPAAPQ
Outline: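 Lysates of HEK-293 cells transiently expressing human 17β-HSD1 were incubated for 10 min at 37°C with 200 nM estrone (containing 50 nCi [2,4,6,7-3H]-estrone), 500 μM NADPH and test compound or DMSO vehicle. Steroids were separated by TLC, and substrate conversion was measured by scintillation counting. Activity was normalized to the vehicle control. Data are mean ± SD from at least three independent experiments.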

human 17β-HSD2 = target: T3, human 17β-HSD2 (Homo sapiens, UniProt P37059); assay: 17β-HSD2 activity in lysates of transiently transfected HEK-293 cells; assay type: biochemical; conditions: HEK-293 lysates, 200 nM estradiol; data not shown
T3 sequence (P37059 1-387): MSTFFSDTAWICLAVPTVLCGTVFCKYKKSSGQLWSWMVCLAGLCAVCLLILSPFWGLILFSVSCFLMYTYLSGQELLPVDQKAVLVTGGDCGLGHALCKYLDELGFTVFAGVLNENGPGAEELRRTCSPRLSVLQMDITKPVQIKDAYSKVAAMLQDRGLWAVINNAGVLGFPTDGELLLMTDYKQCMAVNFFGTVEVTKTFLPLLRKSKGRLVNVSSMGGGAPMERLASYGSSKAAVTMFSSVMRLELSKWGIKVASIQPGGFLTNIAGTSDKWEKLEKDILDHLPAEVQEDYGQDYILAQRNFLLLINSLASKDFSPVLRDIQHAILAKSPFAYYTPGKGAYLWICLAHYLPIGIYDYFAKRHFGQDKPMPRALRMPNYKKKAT
Outline: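 Lysates of HEK-293 cells transiently expressing human 17β-HSD2 were incubated for 10 min at 37°C with 200 nM estradiol (containing 50 nCi [2,4,6,7-3H]-estradiol), 500 μM NAD+ and test compound or DMSO vehicle. Steroids were separated by TLC, with conversion quantified by scintillation counting. Results were normalized to the vehicle control. Data are mean ± SD from at least three independent experiments.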

11β-HSD2 [6] = target: T1, 11β-HSD2; assay type: biochemical; conditions: preincubation 0, 5, 20 min at 4°C or 10 min followed by dilution
Outline: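 Lysates of HEK-293 cells expressing human 11β-HSD2 were preincubated with test compound for 0, 5 or 20 min at 4°C before activity measurement. Alternatively, lysates were preincubated 10 min with compound, then diluted 1:2 or 1:4 before measuring 11β-HSD2 activity (radiolabeled cortisol, NAD+, TLC/scintillation). Data were normalized to DMSO control; mean ± SD, ≥3 independent experiments.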

[7] = first trimester exposure, 229 women, 50-800 mg daily, prospective cohort; cited from earlier work
[8] = cited from earlier work

Chain of human 11β-HSD1 (P28845 whole entry): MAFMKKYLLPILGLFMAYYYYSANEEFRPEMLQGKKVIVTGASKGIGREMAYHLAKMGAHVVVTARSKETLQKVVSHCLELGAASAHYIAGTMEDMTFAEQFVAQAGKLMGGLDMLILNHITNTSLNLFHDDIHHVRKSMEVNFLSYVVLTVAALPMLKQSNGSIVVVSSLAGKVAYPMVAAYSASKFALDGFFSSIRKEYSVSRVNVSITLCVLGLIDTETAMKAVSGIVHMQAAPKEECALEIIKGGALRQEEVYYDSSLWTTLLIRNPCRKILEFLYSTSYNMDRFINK

CCCSc1ccc2nc(NC(=O)OC)[nH]c2c1 [Albendazole]
activity against 11β-HSD2 (in words) (11β-HSD2 [1]; HEK-293 lysates, recombinant human enzyme): inactive | activity against 11β-HSD1 (in words) (human 11β-HSD1): inactive

CC(=O)N1CCN(c2ccc(OCC3COC(Cn4ccnc4)(c4ccc(Cl)cc4Cl)O3)cc2)CC1 (centres unmarked) [Ketoconazole]
inhibitory effect toward 11β-HSD2 (in words) (11β-HSD2 [2]): weak inhibitory effects | inhibitory effect toward 11β-HSD1 (in words) (11β-HSD1): weak inhibitory effects

CC(O)C(C)n1ncn(-c2ccc(N3CCN(c4ccc(OCC5COC(Cn6cncn6)(c6ccc(Cl)cc6Cl)O5)cc4)CC3)cc2)c1=O (centres unmarked) [OHI, hydroxyitraconazole]
IC50 (11β-HSD2 [3]): 820 ± 180 nM | IC50 (11β-HSD2 [4]): 680 ± 200 nM | IC50 (11β-HSD2 [1]): 223 ± 31 nM | inhibition of human 11β-HSD2 (in words) (11β-HSD2 [1]; 5 μM, HEK-293 lysates, 200 nM cortisol): complete inhibition | plasma protein binding [5]: 99.6% | inhibition of 17β-HSD1 activity (human 17β-HSD1): None of the compounds inhibited 17β-HSD1 or 17β-HSD2 activity | inhibition of 17β-HSD2 activity (human 17β-HSD2): None of the compounds inhibited 17β-HSD1 or 17β-HSD2 activity | irreversible 11β-HSD2 inhibition (11β-HSD2 [6]): excluded

CCN(CC)Cc1cc(Nc2ccnc3cc(Cl)ccc23)ccc1O [amodiaquine]
inhibition at 20 µM (11β-HSD2 [1]): < 40% | inhibition at 20 µM (human 11β-HSD1): < 40%

Clc1ccc(CCC(Cn2ccnc2)Sc2c(Cl)cccc2Cl)cc1 (centres unmarked) [butoconazole]
residual 11β-HSD2 activity (11β-HSD2 [1]; HEK-293 lysates): 44% | inhibition at 20 µM (human 11β-HSD1): ≥ 50%

CCN(CC)CCCC(C)Nc1ccnc2cc(Cl)ccc12 (centres unmarked) [chloroquine]
inhibition at 20 µM (11β-HSD2 [1]): < 40% | inhibition at 20 µM (human 11β-HSD1): < 40%

CCC[C@@H]1C[C@@H](C(=O)N[C@@H]([C@H]2O[C@H](SC)[C@H](O)[C@@H](O)[C@H]2O)[C@H](C)Cl)N(C)C1 [clindamycin]
inhibition at 20 µM (11β-HSD2 [1]): < 40% | inhibition at 20 µM (human 11β-HSD1): < 40%

Cc1onc(-c2ccccc2Cl)c1C(=O)N[C@@H]1C(=O)N2[C@@H]1SC(C)(C)[C@@H]2C(=O)O [cloxacillin]
inhibition at 20 µM (11β-HSD2 [1]): < 40% | inhibition at 20 µM (human 11β-HSD1): < 40%

Cc1onc(-c2c(F)cccc2Cl)c1C(=O)N[C@@H]1C(=O)N2[C@@H]1SC(C)(C)[C@@H]2C(=O)O [flucloxacillin]
inhibition at 20 µM (11β-HSD2 [1]): < 40% | inhibition at 20 µM (human 11β-HSD1): < 40%

CC(=O)O[C@H]1C[C@@]2(C)[C@@H](C[C@@H](O)[C@H]3[C@@]4(C)CC[C@@H](O)[C@@H](C)[C@@H]4CC[C@@]32C)/C1=C(\CCC=C(C)C)C(=O)O [fusidic acid]
inhibition at 20 µM (11β-HSD2 [1]): < 40% | inhibition at 20 µM (human 11β-HSD1): < 40%

CCC(C)n1ncn(-c2ccc(N3CCN(c4ccc(OCC5COC(Cn6cncn6)(c6ccc(Cl)cc6Cl)O5)cc4)CC3)cc2)c1=O (centres unmarked) [itraconazole]
rate of malformations compared to the control [7]: no difference | IC50 (11β-HSD2 [3]): 1070 ± 290 nM | IC50 (11β-HSD2 [4]): 1190 ± 240 nM | IC50 (11β-HSD2 [1]): 139 ± 14 nM | IC25 for 11β-HSD2 (11β-HSD2 [1]): 78 nM | inhibition of 17β-HSD1 activity (human 17β-HSD1): None of the compounds inhibited 17β-HSD1 or 17β-HSD2 activity | inhibition of 17β-HSD2 activity (human 17β-HSD2): None of the compounds inhibited 17β-HSD1 or 17β-HSD2 activity | activity against 11β-HSD1 (in words) (human 11β-HSD1): inactivity towards 11β-HSD1 | concentration in fat tissue relative to plasma ([8]; fat tissue): approximately 17 fold | duration of treatment needed to reach plasma steady-state levels ([8]; human plasma): 15 days | concentration in lung, liver, muscle and kidney relative to plasma ([8]; lung, liver, muscle and kidney): 2-3 fold | irreversible 11β-HSD2 inhibition (11β-HSD2 [6]): excluded

CCC[C@@H]1C[C@@H](C(=O)N[C@@H]([C@H]2O[C@H](SC)[C@H](O)[C@@H](O)[C@H]2O)[C@@H](C)O)N(C)C1 [lincomycin]
inhibition at 20 µM (11β-HSD2 [1]): < 40% | inhibition at 20 µM (human 11β-HSD1): < 40%

CCOc1ccc2ccccc2c1C(=O)N[C@@H]1C(=O)N2[C@@H]1SC(C)(C)[C@@H]2C(=O)O [nafcillin]
inhibition at 20 µM (11β-HSD2 [1]): < 40% | inhibition at 20 µM (human 11β-HSD1): < 40%

N=C(N)c1ccc(OCCCCCOc2ccc(C(=N)N)cc2)cc1 [pentamidine]
inhibition at 20 µM (11β-HSD2 [1]): < 40% | inhibition at 20 µM (human 11β-HSD1): < 40%

CC[C@@H]([C@H](C)O)n1ncn(-c2ccc(N3CCN(c4ccc(OC[C@@H]5CO[C@@](Cn6cncn6)(c6ccc(F)cc6F)C5)cc4)CC3)cc2)c1=O [posaconazole]
residual 11β-HSD2 activity (11β-HSD2 [3]; SW-620 cells, 5 μM): approximately 60% | residual 11β-HSD2 activity (11β-HSD2 [4]; MCF-7 cells, 5 μM): ~40% | IC50 (11β-HSD2 [1]): 460 ± 98 nM | IC25 for 11β-HSD2 (11β-HSD2 [1]): 237 nM | plasma protein binding [5]: ≥ 98% | inhibition of 17β-HSD1 activity (human 17β-HSD1): None of the compounds inhibited 17β-HSD1 or 17β-HSD2 activity | inhibition of 17β-HSD2 activity (human 17β-HSD2): None of the compounds inhibited 17β-HSD1 or 17β-HSD2 activity | activity against 11β-HSD1 (in words) (human 11β-HSD1): inactivity towards 11β-HSD1 | concentration in pulmonary alveolar cells compared with plasma ([8]; pulmonary alveolar cells): 31-42 fold | irreversible 11β-HSD2 inhibition (11β-HSD2 [6]): excluded

CCCN(CCC)S(=O)(=O)c1ccc(C(=O)O)cc1 [probenecid]
inhibition at 20 µM (11β-HSD2 [1]): < 40% | inhibition at 20 µM (human 11β-HSD1): < 40%

Clc1ccc(C(Cn2ccnc2)OCc2csc3c(Cl)cccc23)c(Cl)c1 (centres unmarked) [sertaconazole]
residual 11β-HSD2 activity (11β-HSD2 [1]; HEK-293 lysates): 61% | inhibition at 20 µM (human 11β-HSD1): ≥ 50%

Clc1ccc(C(Cn2ccnc2)OCc2ccsc2Cl)c(Cl)c1 (centres unmarked) [tioconazole]
residual 11β-HSD2 activity (11β-HSD2 [1]; HEK-293 lysates): 50% | inhibition at 20 µM (human 11β-HSD1): ≥ 50%

CC(C)(C)C(=O)C(Oc1ccc(Cl)cc1)n1cncn1 (centres unmarked) [triadimefon]
IC50 (11β-HSD1; read-out: IC50 as competitive inhibitor of 11β-HSD1): 15000 nM | Km (11β-HSD1; read-out: Km as substrate of 11β-HSD1): 3.5 µM
